Activity calls are given as the source filed them. The rule behind the calls is not given here. Residues, ends and D or L forms follow the SMILES beside them.
Columns and labels:
HeLa = test: Induction of autophagy in human HeLa cells expressing EGFP-LC3 assessed as increase in LC3-2 level at 50 uM in presence of 400 nM bafilomycin A1; assay type: functional, cell-based
COS-7 [1] = test: Induction of autophagy in african green monkey COS7 cells assessed as increase in LC3-2 vesicle at 50 uM after 24 hrs by immunofluorescence assay; assay type: functional, cell-based; conditions: Chlorocebus aethiops
In short: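 Fixed COS-7 cells, after 24 h exposure, immunostained for LC3 with an anti-LC3 primary and Alexa-conjugated secondary; confocal imaging of LC3-positive vesicles.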

SK-N-SH (Homo sapiens) [2] = test: Induction of autophagy in human SK-N-SH cells expressing EGFP-HDQ74 assessed as reduction in EGFP-HDQ74 aggregation at 1 uM after 48 hrs by densitometric analysis
SK-N-MC [3] = test: Cytotoxicity against human SK-N-MC cells expressing EGFP-HDQ74 at 1 uM after 48 hrs; assay type: cell-based
SK-N-SH [4] = test: Induction of autophagy in human SK-N-SH cells assessed as inhibition of Bay K8644-induced calpain activation; assay type: functional, cell-based
In short: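 SK-N-SH cells pretreated 15 min, then given 1 μM (±)-Bay K8644 for 4 h. The active calpain small subunit was detected by immunoblot.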

Mus musculus = species: Mus musculus; test: Induction of autophagy in Atg deficient mouse […] expressing EGFP-HDQ74 at 1 uM after 48 hrs; assay type: functional
SK-N-MC [5] = test: Induction of autophagy in Atg positive human SK-N-MC cells expressing EGFP-HDQ74 at 1 uM after 48 hrs; assay type: functional, cell-based
COS-7 [6] = test: Induction of autophagy in african green monkey COS7 cells expressing PLC-epsilon assessed as calpain activation at 2.5 uM after 30 mins by immunoblotting analysis; assay type: functional, cell-based; conditions: Chlorocebus aethiops
In short: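 Calpain activation in COS-7 after 30 min exposure, alongside 2.5 μM thapsigargin where applied; immunoblot of the active calpain small subunit.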

Danio rerio [7] = species: Danio rerio; test: Protection of neurodegeneration in zebrafish Huntington's disease model expressing EGFP-tagged huntingtin exon with EGFP-HDQ71 in rod photoreceptor assessed as induction of rhodopsin expression at 3 uM; assay type: functional, organism-based
In short: (§1)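 Zebrafish larvae dark-reared 3–9 d.p.f. with drug in E3, refreshed daily, then lysed in RIPA/DTT. Western blot with anti-rhodopsin (Zpr3, 1:1000), anti-Zpr1 and anti-EGFP antibodies; ECL detection.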

Danio rerio [8] = species: Danio rerio; test: Protection of neurodegeneration in zebrafish Huntington's disease model expressing EGFP-tagged huntingtin exon with EGFP-HDQ71 in rod photoreceptor assessed as induction of rhodopsin expression at 1 uM; assay type: functional, organism-based; in short: as §1
COS-7 [9] = test: Induction of autophagy in african green monkey COS7 cells expressing EGFP-HDQ74/rheb assessed as reduction in EGFP-HDQ74 aggregation at 0.2 uM after 2 hrs; assay type: functional, cell-based; conditions: Chlorocebus aethiops
COS-7 [10] = test: Induction of autophagy in african green monkey COS7 cells expressing EGFP-LC3 assessed as increase in EGFP-LC3 vesicle at 0.2 uM after 2 hrs; assay type: functional, cell-based; conditions: Chlorocebus aethiops
In short: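 COS-7 transfected 4 h with EGFP-LC3, then exposed 2 h together with 2.5 μM thapsigargin. Each EGFP-positive cell was scored positive if it had >5 EGFP-LC3 vesicles. Blinded fluorescence microscopy; triplicate, at least twice.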

Danio rerio [11] = species: Danio rerio; test: Protection of neurodegeneration in zebrafish Huntington's disease model expressing EGFP-tagged huntingtin exon with EGFP-HDQ71 in rod photoreceptor assessed as induction of rhodopsin expression at 100 uM; assay type: functional, organism-based
In short: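 Zebrafish larvae dosed 3–9 d.p.f. in E3 medium (daily refresh, dark-reared), lysed in 80% RIPA/100 mM DTT with protease inhibitor for 1 h on ice. Proteins run on 10% SDS-PAGE and blotted with anti-rhodopsin (Zpr3, 1:1000), anti-Zpr1 and anti-EGFP; ECL detection.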

COS-7 [12] = test: Induction of autophagy in african green monkey COS7 cells expressing EGFP-HDQ74/m-calpain assessed as decrease in EGFP-HDQ74 aggregation at 500 uM after 48 hrs; assay type: functional, cell-based; conditions: Chlorocebus aethiops
SK-N-SH [13] = test: Induction of autophagy in human SK-N-SH cells expressing EGFP-HDQ74 assessed as reduction in EGFP-HDQ74 aggregation at 500 uM after 48 hrs by densitometric analysis; assay type: functional, cell-based
PC-12 [14] = test: Induction of autophagy in rat stable inducible PC12 cells assessed as increase in LC3-2 level at 500 uM after 24 hrs by immunoblotting analysis; assay type: functional, cell-based
In short: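 Stable inducible PC12 cells exposed 24 h; endogenous LC3-II measured by anti-LC3 immunoblotting, with densitometry relative to actin.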

Danio rerio [15] = species: Danio rerio; test: Protection of neurodegeneration in zebrafish Huntington's disease model expressing EGFP-tagged huntingtin exon with EGFP-HDQ71 in rod photoreceptor assessed as decrease in […] aggregation at 100 uM; assay type: functional, organism-based
In short: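 Transgenic zebrafish embryos kept in 0.1 mM PTU from 1 to 3 d.p.f. and screened by EGFP, then dark-reared 3–9 d.p.f. in compound in E3 medium (pH 7.2), refreshed daily. Fixed in 4% PFA, cryosectioned at 12 μm; aggregates counted over 96 μm of central eye. Mean of 10 fish; ANOVA with Dunnett test.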

PC-12 [16] = test: Induction of autophagy in rat stable inducible PC12 cells expressing A53T alpha-synuclein assessed as inhibition of PACAP-retarded A53T alpha-synuclein clearance at 500 uM after 24 hrs by densitometric analysis; assay type: functional, cell-based
In short: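 Inducible PC12 A53T α-synuclein line (doxycycline 1 μg/ml 48 h, then 24 h off-induction) treated 24 h with 100 nM PACAP with or without compound. Clearance measured by anti-HA immunoblot, densitometry relative to actin.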

PC-12 [17] = test: Induction of autophagy in rat stable inducible PC12 cells expressing A53T alpha-synuclein assessed as A53T alpha-synuclein clearance at 500 uM after 24 hrs by densitometric analysis; assay type: functional, cell-based
In short: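 Inducible PC12 A53T α-synuclein (HA) cells induced with 1 μg/ml doxycycline for 48 h. Doxycycline then removed for 24 h with compound or DMSO. Remaining protein measured by anti-HA immunoblot, densitometry relative to actin.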

Danio rerio [18] = species: Danio rerio; test: Protection of neurodegeneration in zebrafish Huntington's disease model expressing EGFP-tagged huntingtin exon with EGFP-HDQ71 in rod photoreceptor assessed as decrease in […] aggregation at 3 uM; assay type: functional, organism-based
In short: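 Transgenic zebrafish larvae raised in PTU to 3 d.p.f., then dark-reared 3–9 d.p.f. with drug in E3 medium (pH 7.2), refreshed daily. Fixed fish were cryosectioned at 12 μm and aggregates counted over 96 μm of the central eye. Means from 10 fish per group; ANOVA with Dunnett's test.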

Danio rerio [19] = species: Danio rerio; test: Protection of neurodegeneration in zebrafish Huntington's disease model expressing EGFP-tagged huntingtin exon with EGFP-HDQ71 in rod photoreceptor assessed as loss of rhodopsin expression at 3 uM
Drosophila [20] = test: Protection of neurodegeneration in Drosophila Huntington's disease model assessed as induction autophagy at 2.5 mM; assay type: functional, organism-based
In short: (§2)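 Progeny reared on instant food with drug (from 0.5 M DMSO stock) or DMSO, at 25°C, 70% humidity, 12 h light/dark. Photoreceptors scored by pseudopupil technique 2 days after eclosion; paired t-test on experiment averages.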

SK-N-SH (Homo sapiens) [21] = test: Induction of autophagy in human SK-N-SH cells assessed as increase in LC3-2 level at 0.33 uM after 24 hrs by immunoblotting analysis
Danio rerio [22] = species: Danio rerio; test: Protection of neurodegeneration in zebrafish Huntington's disease model expressing EGFP-tagged huntingtin exon with EGFP-HDQ71 in rod photoreceptor assessed as decrease in […] aggregation at 3 uM
SK-N-SH [23] = test: Induction of autophagy in human SK-N-SH cells expressing EGFP-HDQ74 assessed as inhibition of Bay K8644-induced EGFP-HDQ74 aggregation at 1 uM after 48 hrs; assay type: functional, cell-based
In short: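 SK-N-SH cells transfected with EGFP-HDQ74 (LipofectAMINE PLUS, 4 h), then exposed alongside 1 μM (±)-Bay K8644. Proportion of EGFP-positive cells with aggregates scored at 48 h post-transfection by a blinded observer.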

Drosophila [24] = test: Protection of neurodegeneration in Drosophila Huntington's disease model assessed as induction autophagy at 1.25 mM; assay type: functional, organism-based; in short: as §2
SK-N-SH [25] = test: Induction of autophagy in human SK-N-SH cells expressing EGFP-HDQ74/m-calpain assessed as inhibition of EGFP-HDQ74 aggregation at 1 uM after 48 hrs; assay type: functional, cell-based
COS-7 [26] = test: Induction of autophagy in african green monkey COS7 cells expressing EGFP-HDQ74/rheb assessed as reduction in EGFP-HDQ74 aggregation at 50 uM after 48 hrs; assay type: functional, cell-based; conditions: Chlorocebus aethiops
PC-12 [27] = test: Induction of autophagy in differentiated rat stable inducible PC12 cells expressing EGFP-HDQ74 assessed as EGFP-HDQ74 clearance at 10 uM after 96 hrs by calpain activation assay; assay type: functional, cell-based
COS-7 [28] = test: Induction of autophagy in african green monkey COS7 cells expressing EGFP-LC3 assessed as increase in EGFP-LC3 vesicle at 50 uM after 24 hrs; assay type: functional, cell-based; conditions: Chlorocebus aethiops
COS-7 [29] = test: Induction of autophagy in african green monkey COS7 cells expressing EGFP-HDQ74 assessed as inhibition of PLC-epsilon overexpression-induced EGFP-HDQ74 aggregation at 50 uM after 48 hrs; assay type: functional, cell-based; conditions: Chlorocebus aethiops
PC-12 [30] = test: Induction of autophagy in undifferentiated rat stable inducible PC12 cells expressing A53T alpha-synuclein assessed as A53T alpha-synuclein clearance at 10 uM after 96 hrs by calpain activation assay; assay type: functional, cell-based
COS-7 [31] = test: Induction of autophagy in african green monkey COS7 cells assessed as increase in autophagosome at 50 uM after 24 hrs by electron microscopy; assay type: functional, cell-based; conditions: Chlorocebus aethiops
In short: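 COS-7 cells exposed 24 h, fixed, and examined by electron microscopy. Early and late autophagosome-like structures were counted per 50 cell profiles. Student's t-test; error bars are standard error of the mean.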

PC-12 [32] = test: Induction of autophagy in undifferentiated rat stable inducible PC12 cells expressing EGFP-HDQ74 assessed as EGFP-HDQ74 clearance at 10 uM after 96 hrs by calpain activation assay; assay type: functional, cell-based
PC-12 [33] = test: Induction of autophagy in differentiated rat stable inducible PC12 cells expressing A53T alpha-synuclein assessed as A53T alpha-synuclein clearance at 10 uM after 96 hrs by calpain activation assay; assay type: functional, cell-based

CSCC[C@@H](C=O)NC(=O)[C@H](CC(C)C)NC(=O)[C@H](CC(C)C)NC(C)=O (Ac-Leu-Leu-Met-aldehyde)
Activity (HeLa): Active
Activity (COS-7 [1]): Active

COC(=O)C1=C(C)NC(C)=C([N+](=O)[O-])C1c1ccccc1C(F)(F)F (racemic)
Activity (SK-N-SH (Homo sapiens) [2]): inactive
Activity (SK-N-MC [3]): Toxic
inhibition (SK-N-SH [4]): Dose-dependent effect
Activity (Mus musculus): inactive
Activity (SK-N-MC [5]): Active
Activity (COS-7 [6]): Active
Activity (Danio rerio [7]): inactive
Activity (Danio rerio [8]): Active

CO[C@H]1C[C@@H]2CC[C@@H](C)[C@@](O)(O2)C(=O)C(=O)N2CCCC[C@H]2C(=O)O[C@H]([C@H](C)C[C@@H]2CC[C@@H](O)[C@H](OC)C2)CC(=O)[C@H](C)/C=C(\C)[C@@H](O)[C@@H](OC)C(=O)[C@H](C)C[C@H](C)/C=C/C=C/C=C/1C
Activity (COS-7 [9]): Active
Activity (COS-7 [10]): Active

C[C@H]1O[C@@H](n2cnc3c(N)ncnc32)C[C@@H]1O
Activity (Danio rerio [11]): Active
Activity (COS-7 [12]): Active
Activity (SK-N-SH [13]): Active
Activity (PC-12 [14]): Active
Activity (Danio rerio [15]): Active
Activity (PC-12 [16]): Active
Activity (PC-12 [17]): Active

COc1ccc(CCN(C)CCCC(C#N)(c2ccc(OC)c(OC)c2)C(C)C)cc1OC (stereo not given)
Activity (Danio rerio [18]): Active
Activity (SK-N-SH (Homo sapiens) [2]): Active
Activity (Danio rerio [19]): inactive
Activity (Drosophila [20]): Active
Activity (SK-N-SH (Homo sapiens) [21]): Active
Activity (Danio rerio [22]): Active
Activity (SK-N-SH [23]): Active
Activity (Mus musculus): inactive
Activity (SK-N-MC [5]): Active
Activity (Drosophila [24]): Active
Activity (Danio rerio [7]): Active
Activity (SK-N-SH [25]): inactive

CCCC[C@@H](C=O)NC(=O)[C@H](CC(C)C)NC(=O)OCc1ccccc1
Activity (COS-7 [26]): Active
Activity (PC-12 [27]): Active
Activity (COS-7 [28]): Active
Activity (COS-7 [29]): Active
Activity (PC-12 [30]): Active
Activity (HeLa): Active
Activity (COS-7 [31]): Active
Activity (PC-12 [32]): Active
Activity (PC-12 [33]): Active
